From paper PMC8159369 (Chemical Science, 2020)

Molecular target: HRP-labeled WGA
Experiment: Enzyme-linked lectin assay
Parameters: species or system Triticum vulgaris
Conditions: inhibition of binding of HRP-labeled WGA to covalently immobilized GlcNAc
In short: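 ELLA in which the test compound competes with a surface-coated reference ligand for lectin binding. Dose–response curves were recorded over a concentration series. IC50 is the concentration giving 50% inhibition of lectin binding.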

- IC50: 15 mM
SMILES: CC(=O)N[C@@H]1[C@@H](O)[C@H](O)[C@@H](CO)O[C@H]1O [GlcNAc, N-acetylglucosamine]
